Assay results reported in the M2OR odorant receptor database.
Positions count from the first letter of the chain named.

Legend:
Settings in all cases: stereoisomer not certain
OR4K13 (Homo sapiens) = biological target: T1, OR4K13 (Homo sapiens) (UniProt Q8NH42)
T1 sequence (whole entry): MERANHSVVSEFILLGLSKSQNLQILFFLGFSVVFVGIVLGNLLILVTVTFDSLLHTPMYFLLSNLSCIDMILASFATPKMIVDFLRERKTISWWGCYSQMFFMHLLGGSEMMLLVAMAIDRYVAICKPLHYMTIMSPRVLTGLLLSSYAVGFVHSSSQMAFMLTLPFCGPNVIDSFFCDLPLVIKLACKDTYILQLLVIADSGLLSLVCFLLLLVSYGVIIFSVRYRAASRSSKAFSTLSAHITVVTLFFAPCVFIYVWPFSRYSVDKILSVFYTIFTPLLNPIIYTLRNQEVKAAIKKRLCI
Summary of the method: (§1)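 Transient luciferase assays in mammalian cell lines were common, though methods varied by source. The values come from published papers and their supplementary material, with extra details from the original authors when needed. Responsive refers to a measured signal the original authors judged statistically different from baseline, and non-responsive (inactive) to the remainder.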

OR4K14 (Homo sapiens) = biological target: T2, OR4K14 (Homo sapiens) (UniProt Q8NGD5)
T2 sequence (whole entry): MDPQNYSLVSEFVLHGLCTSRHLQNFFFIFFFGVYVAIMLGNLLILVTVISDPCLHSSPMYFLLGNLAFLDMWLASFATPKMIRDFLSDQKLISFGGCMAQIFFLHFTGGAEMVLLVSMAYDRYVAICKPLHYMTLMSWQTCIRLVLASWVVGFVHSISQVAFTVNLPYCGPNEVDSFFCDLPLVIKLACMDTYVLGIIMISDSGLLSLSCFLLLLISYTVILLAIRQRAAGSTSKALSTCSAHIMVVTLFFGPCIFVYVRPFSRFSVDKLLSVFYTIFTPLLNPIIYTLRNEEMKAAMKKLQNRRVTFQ
Summary of the method: as §1

OR4K15 (Homo sapiens) = biological target: T3, OR4K15 (Homo sapiens) (UniProt Q8NH41)
T3 sequence (whole entry): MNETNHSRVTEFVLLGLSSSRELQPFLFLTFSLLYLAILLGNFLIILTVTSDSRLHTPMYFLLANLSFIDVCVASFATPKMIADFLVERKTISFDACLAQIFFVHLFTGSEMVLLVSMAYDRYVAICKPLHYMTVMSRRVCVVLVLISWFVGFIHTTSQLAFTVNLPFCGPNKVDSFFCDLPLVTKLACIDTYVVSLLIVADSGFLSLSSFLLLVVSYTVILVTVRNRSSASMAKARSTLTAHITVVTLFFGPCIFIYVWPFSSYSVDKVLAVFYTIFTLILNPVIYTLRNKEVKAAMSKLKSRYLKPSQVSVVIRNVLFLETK
Summary of the method: as §1

OR4K17 (Homo sapiens) = biological target: T4, OR4K17 (Homo sapiens) (UniProt Q8NGC6)
T4 sequence (whole entry): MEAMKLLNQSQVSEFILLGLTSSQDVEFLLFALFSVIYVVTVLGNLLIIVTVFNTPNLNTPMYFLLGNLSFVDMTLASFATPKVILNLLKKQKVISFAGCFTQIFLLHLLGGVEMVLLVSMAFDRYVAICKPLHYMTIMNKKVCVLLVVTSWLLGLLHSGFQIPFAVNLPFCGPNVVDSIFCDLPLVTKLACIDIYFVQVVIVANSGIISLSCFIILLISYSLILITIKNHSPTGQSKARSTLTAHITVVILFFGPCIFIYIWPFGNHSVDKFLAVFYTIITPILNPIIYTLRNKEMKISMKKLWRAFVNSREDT
Summary of the method: as §1

OR4K2 (Homo sapiens) = biological target: T5, OR4K2 (Homo sapiens) (UniProt Q8NGD2)
T5 sequence (whole entry): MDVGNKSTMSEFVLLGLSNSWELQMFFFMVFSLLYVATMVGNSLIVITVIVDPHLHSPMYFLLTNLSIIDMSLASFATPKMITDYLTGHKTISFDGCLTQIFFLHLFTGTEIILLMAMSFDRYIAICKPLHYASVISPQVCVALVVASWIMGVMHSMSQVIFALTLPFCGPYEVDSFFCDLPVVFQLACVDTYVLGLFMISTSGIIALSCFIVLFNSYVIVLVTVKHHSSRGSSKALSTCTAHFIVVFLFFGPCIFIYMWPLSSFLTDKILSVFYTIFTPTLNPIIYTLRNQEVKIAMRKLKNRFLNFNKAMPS
Summary of the method: as §1

OR4K5 (Homo sapiens) = biological target: T6, OR4K5 (Homo sapiens) (UniProt Q8NGD3)
T6 sequence (whole entry): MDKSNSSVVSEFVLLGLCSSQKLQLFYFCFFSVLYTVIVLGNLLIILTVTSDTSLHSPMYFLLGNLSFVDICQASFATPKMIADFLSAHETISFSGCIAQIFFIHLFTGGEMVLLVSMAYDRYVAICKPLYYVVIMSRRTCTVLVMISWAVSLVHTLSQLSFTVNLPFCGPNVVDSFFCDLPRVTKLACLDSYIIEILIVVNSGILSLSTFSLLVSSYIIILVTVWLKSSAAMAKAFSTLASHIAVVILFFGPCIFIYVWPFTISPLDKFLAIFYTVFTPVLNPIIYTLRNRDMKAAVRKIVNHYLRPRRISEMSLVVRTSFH
Summary of the method: as §1

OR4K1 R304H = test system: T7, OR4K1 R304H
T7 sequence (whole entry): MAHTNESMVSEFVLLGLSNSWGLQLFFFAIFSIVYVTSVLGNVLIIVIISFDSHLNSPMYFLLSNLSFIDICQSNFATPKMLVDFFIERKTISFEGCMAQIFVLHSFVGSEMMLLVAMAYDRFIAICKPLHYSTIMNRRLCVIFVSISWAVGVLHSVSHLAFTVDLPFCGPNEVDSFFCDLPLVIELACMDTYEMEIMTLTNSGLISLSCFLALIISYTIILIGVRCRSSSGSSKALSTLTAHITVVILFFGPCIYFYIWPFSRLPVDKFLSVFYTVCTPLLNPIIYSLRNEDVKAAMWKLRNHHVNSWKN
Summary of the method: as §1

OR4K2 = test system: T8, OR4K2
T8 sequence (whole entry): T5 sequence (whole entry) with N307I
Summary of the method: as §1

OR4KF = test system: T9, OR4KF
T9 sequence (whole entry): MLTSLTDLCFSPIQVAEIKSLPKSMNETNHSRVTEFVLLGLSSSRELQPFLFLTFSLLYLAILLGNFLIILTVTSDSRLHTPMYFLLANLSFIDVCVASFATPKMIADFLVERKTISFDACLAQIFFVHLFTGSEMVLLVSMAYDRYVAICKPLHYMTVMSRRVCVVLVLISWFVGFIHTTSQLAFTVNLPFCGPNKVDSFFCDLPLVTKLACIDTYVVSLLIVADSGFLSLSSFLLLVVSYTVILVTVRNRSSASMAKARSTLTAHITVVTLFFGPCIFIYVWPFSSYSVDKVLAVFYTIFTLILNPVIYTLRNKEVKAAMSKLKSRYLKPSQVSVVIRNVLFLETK
Summary of the method: as §1

OR4K3 (Homo sapiens) = OR4K3 (Homo sapiens) (UniProt Q96R72)
Summary of the method: as §1

Measured: odorant receptor agonist call;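 further: active if original authors judged signal statistically different from baseline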

Sequence of OR4K3 (Homo sapiens) (Q96R72 whole entry): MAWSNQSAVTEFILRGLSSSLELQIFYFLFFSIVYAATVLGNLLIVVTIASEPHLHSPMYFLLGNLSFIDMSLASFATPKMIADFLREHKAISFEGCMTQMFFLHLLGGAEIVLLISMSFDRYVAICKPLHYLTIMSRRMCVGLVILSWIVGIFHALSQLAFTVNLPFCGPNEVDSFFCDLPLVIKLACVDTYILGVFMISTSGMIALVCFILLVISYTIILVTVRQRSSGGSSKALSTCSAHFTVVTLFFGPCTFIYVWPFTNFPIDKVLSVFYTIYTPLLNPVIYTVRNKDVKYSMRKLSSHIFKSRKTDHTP

CCCCCC(=O)C(C)C(C)=O (stereo unspecified)
inactive: OR4K13 (Homo sapiens) | OR4K14 (Homo sapiens) | OR4K15 (Homo sapiens) | OR4K17 (Homo sapiens) | OR4K2 (Homo sapiens) | OR4K5 (Homo sapiens)

CCC1OC(=O)C(O)=C1C (stereo unspecified)
inactive: OR4K1 R304H | OR4K13 (Homo sapiens) | OR4K14 (Homo sapiens) | OR4K2 (Homo sapiens) | OR4K2 | OR4K5 (Homo sapiens) | OR4KF

CCCC(S)CCOC(C)=O (stereo unspecified)
inactive: OR4K1 R304H | OR4K13 (Homo sapiens) | OR4K14 (Homo sapiens) | OR4K2 (Homo sapiens) | OR4K2 | OR4K5 (Homo sapiens) | OR4KF

CC1CCCCCCCCCCCCC(=O)C1 (stereo unspecified)
inactive: OR4K13 (Homo sapiens) | OR4K14 (Homo sapiens) | OR4K15 (Homo sapiens) | OR4K17 (Homo sapiens) | OR4K2 (Homo sapiens) | OR4K3 (Homo sapiens) | OR4K5 (Homo sapiens)

CC(CO)CS (stereo unspecified)
inactive: OR4K13 (Homo sapiens) | OR4K14 (Homo sapiens) | OR4K15 (Homo sapiens) | OR4K17 (Homo sapiens) | OR4K2 (Homo sapiens) | OR4K5 (Homo sapiens)

CCCCC(S)C(C)CO (stereo unspecified)
inactive: OR4K13 (Homo sapiens) | OR4K14 (Homo sapiens) | OR4K15 (Homo sapiens) | OR4K17 (Homo sapiens) | OR4K2 (Homo sapiens) | OR4K5 (Homo sapiens)

CCCCCCC=CCCC=O
inactive: OR4K1 R304H | OR4K13 (Homo sapiens) | OR4K14 (Homo sapiens) | OR4K15 (Homo sapiens) | OR4K17 (Homo sapiens) | OR4K2 (Homo sapiens) | OR4K2 | OR4K5 (Homo sapiens)

CC1=NC(C)C(C)S1 (stereo unspecified)
inactive: OR4K1 R304H | OR4K13 (Homo sapiens) | OR4K14 (Homo sapiens) | OR4K2 (Homo sapiens) | OR4K2 | OR4K5 (Homo sapiens) | OR4KF

Cc1cnc(C)c(C)n1
inactive: OR4K1 R304H | OR4K13 (Homo sapiens) | OR4K14 (Homo sapiens) | OR4K2 (Homo sapiens) | OR4K2 | OR4K5 (Homo sapiens) | OR4KF

CC1=C(O)C(=O)OC1C (stereo unspecified)
inactive: OR4K1 R304H | OR4K13 (Homo sapiens) | OR4K14 (Homo sapiens) | OR4K2 (Homo sapiens) | OR4K2 | OR4K5 (Homo sapiens) | OR4KF

CCCCCC(S)C(C)CO (stereo unspecified)
inactive: OR4K13 (Homo sapiens) | OR4K14 (Homo sapiens) | OR4K15 (Homo sapiens) | OR4K17 (Homo sapiens) | OR4K2 (Homo sapiens) | OR4K5 (Homo sapiens)

CCC1OC(C)=C(O)C1=O (stereo unspecified)
inactive: OR4K1 R304H | OR4K13 (Homo sapiens) | OR4K14 (Homo sapiens) | OR4K2 (Homo sapiens) | OR4K2 | OR4K5 (Homo sapiens) | OR4KF

CC(=O)c1c(C)c([N+](=O)[O-])c(C(C)(C)C)c([N+](=O)[O-])c1C
inactive: OR4K13 (Homo sapiens) | OR4K14 (Homo sapiens) | OR4K15 (Homo sapiens) | OR4K17 (Homo sapiens) | OR4K2 (Homo sapiens) | OR4K3 (Homo sapiens) | OR4K5 (Homo sapiens)

CC1=C(O)C(=O)C(C)O1 (stereo unspecified)
inactive: OR4K1 R304H | OR4K13 (Homo sapiens) | OR4K14 (Homo sapiens) | OR4K2 (Homo sapiens) | OR4K2 | OR4K5 (Homo sapiens) | OR4KF

CCC(S)C(C)CO (stereo unspecified)
inactive: OR4K13 (Homo sapiens) | OR4K14 (Homo sapiens) | OR4K15 (Homo sapiens) | OR4K17 (Homo sapiens) | OR4K2 (Homo sapiens) | OR4K5 (Homo sapiens)
